In ChEMBL document CHEMBL1150351, “Design, synthesis, and biological evaluation of new-generation taxoids” (J Med Chem, 2008):
Activity calls are given as the source filed them. The rule behind the calls is not given here.

Key:
[1] = tested on: MCF7; assay: Cytotoxicity against Pgp deficient human MCF7 cells after 72 hrs by sulforhodamine B test; type: functional, cell-based; conditions: MCF7, 72 h
[2] = Cytotoxicity against multidrug resistant Pgp expressing human LCC6 cells after 72 hrs by sulforhodamine B test; type: functional, cell-based; conditions: LCC-6, 72 h
[3] = Cytotoxicity against Pgp deficient human LCC6 cells after 72 hrs by sulforhodamine B test; type: functional, cell-based; conditions: C6, 72 h
[4] = organism: Bos taurus; assay: Induction of calf brain tubulin polymerization at 10 uM in absence of GTP by spectrophotometric assay
[5] = tested on: MCF7; assay: Resistance index, Ratio of IC50 for multidrug resistant Pgp expressing human NCI/ADR cells to IC50 for Pgp deficient human MCF7 cells; type: functional; design: reference not given here
[6] = organism: Bos taurus; assay: Induction of calf brain tubulin polymerization at 10 uM by spectrophotometric assay
Summary of the method: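 Calf brain microtubule protein diluted to 1 mg/mL in MES buffer with 3 M glycerol; taxoid at 10 µM. Assembly followed at 37 °C as turbidity change at 350 nm. 6 mM CaCl2 added after 50 min to follow depolymerization. Tubulin is 85% of the protein. Runs used either centrifuged tubulin or tubulin used as stored, with 1 mM GTP in some runs.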

[7] = Cytotoxicity against multidrug resistant Pgp expressing human NCI/ADR cells after 72 hrs by sulforhodamine B test; type: functional, cell-based; conditions: NCI/ADR-RES
[8] = tested on: C6; assay: Resistance index, Ratio of IC50 for multidrug resistant Pgp expressing human LCC6 cells to IC50 for Pgp deficient human LCC6 cells; type: functional; design: reference not given here
[9] = Cytotoxicity against paclitaxel resistant human 1A9PTX10 cells expressing class 1 beta-tubulin mutant after 72 hrs; type: functional, cell-based; conditions: 1A9/ptx-10, 72 h
[10] = tested on: CFPAC-1; assay: Cytotoxicity against multidrug resistant human CFPAC1 cells after 72 hrs by MTT assay; type: functional, cell-based; conditions: CFPAC-1, 72 h
Summary of the method: (§1)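 Pancreatic lines were cultured per ATCC, seeded at 2.5 × 10^4 cells/well and allowed to adhere overnight. The medium was replaced with drug diluted from a 10 mM DMSO stock, or vehicle, for 72 h, in triplicate, with at least three independent trials. MTT at 0.5 mg/mL was added for 3 h, formazan was dissolved in acidified isopropanol, and A570 was read. IC50 came from sigmoid-Emax nonlinear regression.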

[11] = organism: Bos taurus; assay: Induction of calf brain tubulin polymerization at 10 uM in after 5 mins in absence of GTP by spectrophotometric assay
[12] = tested on: MIA PaCa-2; assay: Cytotoxicity against multidrug resistant human MIAPaCa2 cells after 72 hrs by MTT assay; type: functional, cell-based; conditions: MIA PaCa-2, 72 h; summary of the method: as §1
[13] = Cytotoxicity against paclitaxel resistant human 1A9PTX22 cells expressing class 1 beta-tubulin mutant after 72 hrs; type: functional, cell-based; conditions: 1A9/ptx-22, 72 h
[14] = tested on: PANC-1; assay: Cytotoxicity against multidrug resistant human PANC1 cells after 72 hrs by MTT assay; type: functional, cell-based; conditions: PANC-1, 72 h; summary of the method: as §1
[15] = tested on: A2780; assay: Cytotoxicity against human A2780 cells after 72 hrs; type: functional, cell-based; conditions: A2780, 72 h
[16] = tested on: BXPC-3; assay: Cytotoxicity against multidrug resistant human BxPC3 cells after 72 hrs by MTT assay; type: functional, cell-based; conditions: BXPC-3, 72 h; summary of the method: as §1
[17] = tested on: DLD-1; assay: Antitumor activity against Pgp expressing multidrug resistant human DLD1 cells xenografted SCID mouse assessed as tumor growth at 20 mg/kg, iv administered for 3 days after 167 days; type: functional, organism-based; design: dose 20 mg/kg
Summary of the method: (§2)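 Female SCID mice (6-8 weeks), 5 per treated group, 10 untreated controls, bearing DLD-1 (Pgp+) human colon xenografts. Dosing was iv by tail vein from day 5 after implant, ×3. Stock was 30 mg/mL in Tween-80/ethanol 1:1, diluted in 0.9% saline. Caliper volume V=0.4·l·w² every 3-4 days. Growth delay was time to 600 mm3, interpolated from log(volume) vs time. Cox-Mantel test was used versus control. Cure meant no palpable tumor on day 167.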

[18] = tested on: Mus musculus; assay: Toxicity in Pgp expressing multidrug resistant human DLD1 cells xenografted SCID mouse at 20 mg/kg, iv administered for 3 days; type: organism-based, DLD-1; design: dose 20 mg/kg, route intravenous; conditions: in vivo, 72 h
Summary of the method: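 Female SCID mice with DLD-1 (Pgp+) colon xenografts, 5 per group. Dosing was iv by tail vein, 20 mg/kg ×3 from day 5 post-implant, in Tween-80/ethanol diluted with saline. Toxicity was counted as animals that died or lost more than 20% body weight.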

[19] = tested on: DLD-1; assay: Antitumor activity against Pgp expressing multidrug resistant human DLD1 cells xenografted SCID mouse assessed as tumor growth delay at 20 mg/kg, iv administered for 3 days; type: functional; summary of the method: as §2
[20] = tested on: DLD-1; assay: Antitumor activity against Pgp expressing multidrug resistant human DLD1 cells xenografted SCID mouse assessed as tumor growth delay at 40 mg/kg, iv administered for 3 days; type: functional; summary of the method: as §2
[21] = Cytotoxicity against human primary pancreatic ductal cells after 72 hrs by MTT assay; type: cell-based
[22] = tested on: CFPAC-1; assay: Antitumor activity against mdr1 expressing multidrug resistant human CFPAC1 cells xenografted Swiss mouse assessed as reduction in tumor volume at 20 mg/kg, iv administered for 3 days after 8 weeks; type: functional, organism-based; design: dose 20 mg/kg
Summary of the method: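 CFPAC-1 (mdr1-high) pancreatic cells, 1 × 10^6 in 200 µL PBS, were injected into both flanks. Treatment began on day 19 at about 100 mm3. Dosing was iv by tail vein on days 19, 22 and 25 at 20 mg/kg each (60 mg/kg total). Stock was 30 mg/mL in Tween-80/ethanol 1:1, diluted in PBS to 0.2 mL. Caliper volume was V=0.4·l·w².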

[23] = organism: Bos taurus; assay: Induction of calf brain tubulin polymerization at 10 uM after 12 mins in presence of GTP by spectrophotometric assay
Summary of the method: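 Calf brain microtubule protein, 1 mg/mL in MES buffer with 3 M glycerol, was assembled at 37 °C with 1 mM GTP and 10 µM drug. Turbidity was followed at 350 nm. Tubulin stored in liquid nitrogen was centrifuged just before use and adjusted to 1 mg/mL. CaCl2 (6 mM) was added at 50 min to follow depolymerization.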

[24] = tested on: DLD-1; assay: Antitumor activity against Pgp expressing multidrug resistant human DLD1 cells xenografted SCID mouse assessed as tumor growth at 10 mg/kg, iv administered for 3 days after 167 days; type: functional, organism-based; design: dose 10 mg/kg; summary of the method: as §2
[25] = tested on: DLD-1; assay: Antitumor activity against Pgp expressing multidrug resistant human DLD1 cells xenografted SCID mouse assessed as tumor growth delay at 10 mg/kg, iv administered for 3 days; type: functional; summary of the method: as §2

| Structure (SMILES) | IC50 [1] [nM] | IC50 [2] [nM] | IC50 [3] [nM] | Activity [4] | Ratio IC50 [5] | IC50 [7] [nM] | Ratio IC50 [8] | IC50 [9] [nM] | IC50 [10] [nM] | IC50 [12] [nM] | IC50 [13] [nM] | IC50 [14] [nM] | IC50 [15] [nM] | IC50 [16] [nM] | Activity [17] | Activity [19] [days] | further results |
| --- | --- | --- | --- | --- | --- | --- | --- | --- | --- | --- | --- | --- | --- | --- | --- | --- | --- |
| COC(=O)O[C@H]1C(=O)[C@@]2(C)[C@H]([C@H](OC(=O)c3cccc(OC)c3)[C@]3(O)C[C@H](OC(=O)[C@H](O)[C@H](C=C(C)C)NC(=O)OC(C)(C)C)C(C)=C1C3(C)C)[C@]1(OC(C)=O)CO[C@@H]1C[C@@H]2O | 0.4 | 1.6 | 0.6 | Active | 3.5 | 1.4 | 2.7 |  |  |  |  |  |  |  |  |  | Activity [6]: Active |
| CCC(=O)O[C@H]1C(=O)[C@@]2(C)[C@H]([C@H](OC(=O)c3cccc(OC)c3)[C@]3(O)C[C@H](OC(=O)[C@H](O)[C@H](C=C(C)C)NC(=O)OC(C)(C)C)C(C)=C1C3(C)C)[C@]1(OC(C)=O)CO[C@@H]1C[C@@H]2O | 0.36 |  | 1 | Active |  | 0.33 |  | 3.65 | 0.89 | 0.68 | 3.88 | 22.6 | 0.76 | 3.03 |  |  | Activity [11]: > 90% |
| CC(=O)O[C@H]1C(=O)[C@@]2(C)[C@H]([C@H](OC(=O)c3ccccc3)[C@]3(O)C[C@H](OC(=O)[C@H](O)[C@@H](NC(=O)c4ccccc4)c4ccccc4)C(C)=C1C3(C)C)[C@]1(OC(C)=O)CO[C@@H]1C[C@@H]2O [PACLITAXEL] |  | 346 |  |  |  | 300 |  | 533 |  |  | 161 |  | 1.38 |  | inactive | 8 | Activity [18]: Non-toxic |
| CC(=O)O[C@@]12CO[C@@H]1C[C@H](O)[C@@]1(C)C(=O)[C@H](OC(=O)C3CC3)C3=C(C)[C@@H](OC(=O)[C@H](O)[C@H](C=C(C)C)NC(=O)OC(C)(C)C)C[C@@](O)([C@@H](OC(=O)c4ccccc4)[C@H]21)C3(C)C |  |  |  | Active |  | 3.9 |  | 9 | 0.83 | 0.92 | 3.94 | 3.68 | 0.44 | 1.04 | Active | >150 | Activity [20]: >150 days; Activity [21]: Non-toxic; Activity [22]: Active; Activity [23]: 90%; Activity [24]: inactive; Activity [25]: 37 days |
| CCC(=O)O[C@H]1C(=O)[C@@]2(C)[C@H]([C@H](OC(=O)c3ccccc3)[C@]3(O)C[C@H](OC(=O)[C@H](O)[C@H](C=C(C)C)NC(=O)C4=CCCCC4)C(C)=C1C3(C)C)[C@]1(OC(C)=O)CO[C@@H]1C[C@@H]2O | 0.3 | 11 | 1.2 |  | 13 | 3.8 | 9.2 |  |  |  |  |  |  |  |  |  |  |
| CCC(=O)O[C@H]1C(=O)[C@@]2(C)[C@H]([C@H](OC(=O)c3cccc(OC)c3)[C@]3(O)C[C@H](OC(=O)[C@H](O)[C@H](C=C(C)C)NC(=O)C4CC4)C(C)=C1C3(C)C)[C@]1(OC(C)=O)CO[C@@H]1C[C@@H]2O | 0.5 | 17.2 | 1.1 |  | 15.6 | 7.8 | 16 |  |  |  |  |  |  |  |  |  |  |
